# Active and inactive are the calls of the source. No cut-off for these calls is given here.
# Columns and labels:
# [1] = system: Mus musculus; assay: Percentage block of the hind-limb tonic-extensor seizure was determined after application of an electric shock to mice for 30 min followed by 200 mg/kg peroral dose; format: functional; conditions: route oral
# Summary of the method: (§1)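 Supramaximal electroshock: 50-mA current (60 Hz, 0.20 s) via corneal electrodes induced hind-limb tonic extension; inhibition of this component scored as activity. Mice dosed ip and/or po in aqueous solution or suspension (ca. 0.1% Tween 80, distilled water). Tested at 30, 60, 120 and 240 min (sometimes 45 min); ten mice per time point.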
# [2] = system: Mus musculus; assay: Percentage block of the hind-limb tonic-extensor seizure was determined after application of an electric shock to mice for 60 min followed by 100 mg/kg intraperitoneal dose; format: functional; summary of the method: as §1
# [3] = system: Mus musculus; assay: Percentage block of the hind-limb tonic-extensor seizure was determined after application of an electric shock to mice for 60 min followed by 200 mg/kg peroral dose; format: functional; conditions: route oral
# Summary of the method: (§2)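 Mouse MES test: supramaximal seizure from a 50-mA current (60 Hz, 0.20-s) through corneal electrodes. […] Ten mice per time point. Compound given in aqueous solution or in suspension in ca. 0.1% Tween 80 and distilled water. Free food and water except during testing.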
# [4] = system: Mus musculus; assay: Percentage block of the hind-limb tonic-extensor seizure was determined after application of an electric shock to mice for 120 min followed by 200 mg/kg peroral dose; format: functional; conditions: route oral; summary of the method: as §1
# [5] = system: Mus musculus; assay: Percentage block of the hind-limb tonic-extensor seizure was determined after application of an electric shock to mice for 240 min followed by 200 mg/kg peroral dose; format: functional; conditions: route oral; summary of the method: as §1
# [6] = system: Mus musculus; assay: Percentage block of the hind-limb tonic-extensor seizure was determined after application of an electric shock to mice for 120 min followed by 100 mg/kg intraperitoneal dose; format: functional; summary of the method: as §1
# [7] = system: Mus musculus; assay: Anticonvulsant activity by using a standard maximal electroshock test (MES) in mice, by intraperitoneal administration of the compound; Range 50-100 mg/kg; format: functional; conditions: ip; summary of the method: as §1
# [8] = system: Mus musculus; assay: Percentage block of the hind-limb tonic-extensor seizure was determined after application of an electric shock to mice for 30 min followed by 100 mg/kg intraperitoneal dose; format: functional; summary of the method: as §1
# [9] = system: Mus musculus; assay: Percentage block of the hind-limb tonic-extensor seizure was determined after application of an electric shock to mice for 240 min followed by 100 mg/kg intraperitoneal dose; format: functional; summary of the method: as §1
# [10] = system: Mus musculus; assay: Anticonvulsant activity following p.o. administration by standard maximal electroshock test in mice.; format: functional; conditions: po; summary of the method: as §1
# [11] = system: Mus musculus; assay: Percentage block of the hind-limb tonic-extensor seizure was determined after application of an electric shock to mice for 60 min followed by 15 mg/kg peroral dose; format: functional; conditions: route oral; summary of the method: as §2
# [12] = system: Mus musculus; assay: Percentage block of the hind-limb tonic-extensor seizure was determined after application of an electric shock to mice for 60 min followed by 10 mg/kg intraperitoneal dose; format: functional; summary of the method: as §1
# [13] = system: Mus musculus; assay: Anticonvulsant activity by using a standard maximal electroshock test (MES) in mice, by intraperitoneal administration of the compound; format: functional; conditions: ip; summary of the method: as §1
# [14] = system: Mus musculus; assay: Percentage block of the hind-limb tonic-extensor seizure was determined after application of an electric shock to mice for 120 min followed by 10 mg/kg intraperitoneal dose; format: functional; summary of the method: as §1
# [15] = system: Mus musculus; assay: Percentage block of the hind-limb tonic-extensor seizure was determined after application of an electric shock to mice for 240 min followed by 10 mg/kg intraperitoneal dose; format: functional; summary of the method: as §1
# [16] = system: Mus musculus; assay: Percentage block of the hind-limb tonic-extensor seizure was determined after application of an electric shock to mice for 30 min followed by 10 mg/kg intraperitoneal dose; format: functional; summary of the method: as §1
# [17] = system: Mus musculus; assay: Percentage block of the hind-limb tonic-extensor seizure was determined after application of an electric shock to mice for 240 min followed by 15 mg/kg peroral dose; format: functional; conditions: route oral; summary of the method: as §1
# [18] = system: Mus musculus; assay: Percentage block of the hind-limb tonic-extensor seizure was determined after application of an electric shock to mice for 120 min followed by 15 mg/kg peroral dose; format: functional; conditions: route oral; summary of the method: as §1
# [19] = system: Mus musculus; assay: Percentage block of the hind-limb tonic-extensor seizure was determined after application of an electric shock to mice for 30 min followed by 15 mg/kg peroral dose; format: functional; conditions: route oral; summary of the method: as §1
# [20] = system: Mus musculus; assay: Percentage block of the hind-limb tonic-extensor seizure was determined after application of an electric shock to mice for 30 min followed by 40 mg/kg peroral dose; format: functional; conditions: route oral; summary of the method: as §1
# [21] = system: Mus musculus; assay: Percentage block of the hind-limb tonic-extensor seizure was determined after application of an electric shock to mice for 240 min followed by 40 mg/kg peroral dose; format: functional; conditions: route oral; summary of the method: as §1
# [22] = system: Mus musculus; assay: Percentage block of the hind-limb tonic-extensor seizure was determined after application of an electric shock to mice for 60 min followed by 40 mg/kg peroral dose; format: functional; conditions: route oral; summary of the method: as §2
# [23] = system: Mus musculus; assay: Percentage block of the hind-limb tonic-extensor seizure was determined after application of an electric shock to mice for 120 min followed by 40 mg/kg peroral dose; format: functional; conditions: route oral; summary of the method: as §1
# [24] = system: Mus musculus; assay: Anticonvulsant activity was determined as percentage of block of the hind-limb tonic-extensor seizure caused by application of an electric shock to mice via corneal electrodes at 240 min by 100 mg/kg intraperitoneal dose; format: functional; summary of the method: as §1
# [25] = system: Mus musculus; assay: Anticonvulsant activity was determined as percentage of block of the hind-limb tonic-extensor seizure caused by application of an electric shock to mice via corneal electrodes at 60 min by 100 mg/kg intraperitoneal dose; format: functional; summary of the method: as §1
# [26] = system: Mus musculus; assay: Anticonvulsant activity was determined as percentage of block of the hind-limb tonic-extensor seizure caused by application of an electric shock to mice via corneal electrodes at 60 min by 200 mg/kg peroral dose; format: functional; conditions: route oral; summary of the method: as §1
# [27] = system: Mus musculus; assay: Anticonvulsant activity was determined as percentage of block of the hind-limb tonic-extensor seizure caused by application of an electric shock to mice via corneal electrodes at 240 min by 200 mg/kg peroral dose; format: functional; conditions: route oral; summary of the method: as §1
# [28] = system: Mus musculus; assay: Anticonvulsant activity was determined as percentage of block of the hind-limb tonic-extensor seizure caused by application of an electric shock to mice via corneal electrodes at 30 min by 100 mg/kg intraperitoneal dose; format: functional; summary of the method: as §1
# [29] = system: Mus musculus; assay: Anticonvulsant activity was determined as percentage of block of the hind-limb tonic-extensor seizure caused by application of an electric shock to mice via corneal electrodes at 120 min by 100 mg/kg intraperitoneal dose; format: functional; summary of the method: as §1
# [30] = system: Mus musculus; assay: Anticonvulsant activity was determined as percentage of block of the hind-limb tonic-extensor seizure caused by application of an electric shock to mice via corneal electrodes at 120 min by 200 mg/kg peroral dose; format: functional; conditions: route oral; summary of the method: as §1
# [31] = system: Mus musculus; assay: Percentage block of the hind-limb tonic-extensor seizure was determined after application of an electric shock to mice for 60 min followed by 100 mg/kg peroral dose; format: functional; conditions: route oral; summary of the method: as §2
# [32] = system: Mus musculus; assay: LD50 of compound after ip administration after 24 hrs was determined; format: functional
# [33] = system: Mus musculus; assay: Percentage block of the hind-limb tonic-extensor seizure was determined after application of an electric shock to mice for 60 min followed by 50 mg/kg intraperitoneal dose; format: functional; summary of the method: as §2
# [34] = system: Mus musculus; assay: Percentage block of the hind-limb tonic-extensor seizure was determined after application of an electric shock to mice for 240 min followed by 50 mg/kg intraperitoneal dose; format: functional; summary of the method: as §1
# [35] = system: Mus musculus; assay: Neurotoxic dose ED50 after po administration in mice at 1 hrs was determined; format: functional
# Summary of the method: (§3)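 Neurotoxicity measured in mice with the rotoreel test after oral dosing. TD50 is the neurotoxic dose ED50, read at 1 h (peak time for TD50) and at 4 h (approximate peak time for the MES ED50). Compound was given as an aqueous solution or as a suspension in about 0.1% Tween 80 in distilled water. Animals had free access to food and water except during testing.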
# [36] = system: Mus musculus; assay: Anticonvulsant activity by using a standard maximal electroshock test (MES) in mice by intraperitoneal administration of the compound; format: functional; conditions: ip; summary of the method: as §1
# [37] = system: Mus musculus; assay: Percentage block of the hind-limb tonic-extensor seizure was determined after application of an electric shock to mice for 240 min followed by 100 mg/kg peroral dose; format: functional; conditions: route oral; summary of the method: as §1
# [38] = system: Mus musculus; assay: Percentage block of the hind-limb tonic-extensor seizure was determined after application of an electric shock to mice for 30 min followed by 100 mg/kg peroral dose; format: functional; conditions: route oral; summary of the method: as §1
# [39] = system: Mus musculus; assay: Percentage block of the hind-limb tonic-extensor seizure was determined after application of an electric shock to mice for 120 min followed by 50 mg/kg intraperitoneal dose; format: functional; summary of the method: as §1
# [40] = system: Mus musculus; assay: Percentage block of the hind-limb tonic-extensor seizure was determined after application of an electric shock to mice for 30 min followed by 50 mg/kg intraperitoneal dose; format: functional; summary of the method: as §1
# [41] = system: Mus musculus; assay: Percentage block of the hind-limb tonic-extensor seizure was determined after application of an electric shock to mice for 120 min followed by 100 mg/kg peroral dose; format: functional; conditions: route oral; summary of the method: as §1
# [42] = system: Mus musculus; assay: Neurotoxic dose ED50 after po administration in mice at 4 hrs was determined; format: functional; summary of the method: as §3
# [43] = system: Mus musculus; assay: Anticonvulsant activity by using a standard maximal electroshock test (MES) in mice, by 100 mg/kg intraperitoneal administration of the compound; I=inactive, 0-10% block; format: functional, organism-based; set-up: dose 100 mg/kg; summary of the method: as §1
# [44] = system: Mus musculus; assay: Percentage block of the hind-limb tonic-extensor seizure was determined after application of an electric shock to mice for followed by 200 mg/kg peroral dose; conditions: route oral
# [45] = system: Mus musculus; assay: Anticonvulsant activity by using a standard maximal electroshock test (MES) in mice, by 200 mg/kg peroral administration of the compound; I=inactive, 0-10% block; format: functional, organism-based; set-up: dose 200 mg/kg; summary of the method: as §1
smiles,measurement,setting,value
CNS(=O)(=O)OC[C@@]12OC[C@H]3OC(C)(C)OC3C1OC(C)(C)O2 (some centres not stated),Block,[1],20%
same,Block,[2],90%
same,Block,[3],70%
same,Block,[4],100%
same,Block,[5],100%
same,Block,[6],80%
same,ED50,[7],50 mg/kg
same,Block,[8],30%
same,Block,[9],30%
same,ED50,[10],200 mg/kg
O=C1NC(=O)C(c2ccccc2)(c2ccccc2)N1 [PHENYTOIN],Block,[11],80%
same,Block,[12],60%
same,ED50,[13],10 mg/kg
same,Block,[14],80%
same,Block,[15],70%
same,Block,[16],60%
same,Block,[17],30%
same,Block,[18],70%
same,Block,[19],50%
same,ED50,[10],10 mg/kg
NS(=O)(=O)Cc1noc2ccccc12 [ZONISAMIDE],Block,[20],20%
same,Block,[21],50%
same,Block,[22],40%
same,Block,[23],40%
NS(=O)(=O)OCC1COC2(CCCCC2)O1 (configuration not stated),Block,[24],0%
same,Block,[25],10%
same,Block,[1],70%
same,Block,[26],30%
same,ED50,[13],169 mg/kg
same,Block,[27],10%
same,Block,[28],30%
same,Block,[29],0%
same,Block,[30],20%
same,ED50,[10],~150 mg/kg
CC1(C)O[C@@H]2[C@@H](CO[C@@]3(COS(N)(=O)=O)OC(C)(C)O[C@@H]23)O1 [TOPIRAMATE],Block,[31],80%
same,LD50,[32],> 1000 mg/kg
same,Block,[33],60%
same,Block,[34],50%
same,TD50,[35],407 mg/kg
same,ED50,[36],64 mg/kg
same,Block,[37],100%
same,Block,[38],40%
same,Block,[39],70%
same,Block,[40],20%
same,Block,[41],80%
same,TD50,[42],1100 mg/kg
same,ED50,[10],61 mg/kg
CC1(C)C2CCC(COS(N)(=O)=O)C1C2 (configuration not stated),Block,[1],10%
same,Block,[2],10%
same,Block,[4],10%
same,Block,[5],0%
same,ED50,[43],inactive
same,Block,[6],0%
same,Block,[44],10%
same,Block,[8],10%
same,Block,[9],0%
same,ED50,[45],inactive
